{"source": "ChEMBL document CHEMBL3526081", "about": "(Drug Metab Dispos, 2011)", "key": {"Liver microsome [1]": {"test_system": "Liver microsome", "experiment": "Drug metabolism in human liver microsomes assessed as 1alpha-hydroxylcinobufagin formation at 100 uM at 37 degC after 30 mins […] in presence of 50 uM triethylenethiophosphoramide CYP2B6 inhibitor", "assay_type": "ADME", "conditions": "0.5 h"}, "Liver microsome [2]": {"test_system": "Liver microsome", "experiment": "Drug metabolism in human liver microsomes assessed as 5beta-hydroxylcinobufagin formation at 100 uM at 37 degC after 30 mins by UFLC-ESI-MS analysis in presence of 20 uM omeprazole CYP2C19 inhibitor", "assay_type": "ADME", "conditions": "0.5 h", "in_short": "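Pooled human liver microsomes (10 donors, both sexes) in 100 mM potassium phosphate pH 7.4 were incubated with CB and a selective P450 inhibitor. Reaction was started with NADPH-generating system after 3 min preincubation at 37°C and stopped with ice-cold acetonitrile. Hydroxylated products were quantified by UFLC-DAD at 294 nm; three experiments in duplicate.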"}, "Liver microsome [3]": {"test_system": "Liver microsome", "experiment": "Drug metabolism in human liver microsomes assessed as 1alpha-hydroxylcinobufagin formation at 100 uM at 37 degC after 30 mins […] in presence of 2 uM montelukast CYP2C8 inhibitor", "assay_type": "ADME", "conditions": "0.5 h"}, "Liver microsome [4]": {"test_system": "Liver microsome", "experiment": "Drug metabolism in beagle dog liver microsomes assessed as 1alpha-hydroxylcinobufagin formation at 100 uM at 37 degC after 30 mins by UFLC-ESI-MS analysis in presence of 10 uM furafylline CYP1A2 inhibitor", "assay_type": "ADME, Canis lupus familiaris", "conditions": "0.5 h", "in_short": "(§1)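 Chemical inhibition: selective P450 inhibitors (furafylline, sulfaphenazole, ketoconazole) added to liver microsome incubations in 100 mM potassium phosphate pH 7.4 with NADPH-generating system at 37°C. Hydroxylated metabolite formation quantified by UFLC at 294 nm against standards. Mean ± S.D. of three experiments in duplicate.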"}, "[5]": {"experiment": "Drug metabolism in cynomolgus monkey liver microsomes assessed as 5beta-hydroxylcinobufaginn formation at 100 uM […] by UFLC-ESI-MS analysis", "assay_type": "ADME, Macaca fascicularis", "conditions": "0.5 h, read-out: Km(app)"}, "Liver microsome [6]": {"test_system": "Liver microsome", "experiment": "Drug metabolism in human liver microsomes assessed as 5beta-hydroxylcinobufagin formation at 100 uM at 37 degC after 30 mins by […] in presence of 1 uM ketoconazole CYP3A4 inhibitor", "assay_type": "ADME", "conditions": "0.5 h"}, "[7]": {"experiment": "Drug metabolism in Swiss-Hauschka (ICR) mouse liver microsomes assessed as 5beta-hydroxylcinobufagin formation at 100 uM at 37 degC after 30 mins by UFLC-ESI-MS analysis in presence of NADPH-generating system", "assay_type": "ADME", "conditions": "0.5 h", "in_short": "(§2)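 Liver microsomes (0.3 mg protein/ml) incubated with 100 µM substrate at 37°C for 30 min, in 100 mM potassium phosphate pH 7.4 with NADPH-generating system (1 mM NADP+, 10 mM glucose 6-phosphate, 1 unit/ml G6PDH, 4 mM MgCl2). Acetonitrile ≤1% final. Stopped with ice-cold acetonitrile and centrifuged. Metabolites identified by UFLC-ESI-MS and quantified by UFLC-DAD at 294 nm against authentic standard curves.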"}, "[8]": {"experiment": "Drug metabolism in Colony-bred Chinese Bama minipig liver microsomes assessed as 1alpha-hydroxylcinobufagin formation at 100 uM at 37 degC after 30 mins by UFLC-ESI-MS analysis in presence of NADPH-generating system", "assay_type": "ADME, Sus scrofa", "conditions": "pig, 0.5 h", "in_short": "as §2"}, "[9]": {"experiment": "Drug metabolism in Swiss-Hauschka (ICR) mouse liver microsomes assessed as dihydroxylcinobufagin formation at 100 uM at 37 degC after 30 mins by UFLC-ESI-MS analysis in presence of NADPH-generating system", "assay_type": "ADME", "conditions": "0.5 h", "in_short": "as §2"}, "Liver microsome [10]": {"test_system": "Liver microsome", "experiment": "Drug metabolism in human liver microsomes assessed as 5beta-hydroxylcinobufagin formation at 100 uM at 37 degC after 30 mins […] in presence of 10 uM sulfaphenazole CYP2C9 inhibitor", "assay_type": "ADME", "conditions": "0.5 h"}, "Liver microsome [11]": {"test_system": "Liver microsome", "experiment": "Ratio of Vmax/Km in beagle dog liver microsomes assessed as 1alpha-hydroxylcinobufagin formation at 100 uM […] by UFLC-ESI-MS analysis", "assay_type": "ADME, Canis lupus familiaris", "conditions": "0.5 h"}, "[12]": {"experiment": "Drug metabolism in Colony-bred Chinese Bama minipig liver microsomes assessed as 5beta-hydroxylcinobufaginn formation per mg of protein at 100 uM at 37 degC after 30 mins by UFLC-ESI-MS analysis", "assay_type": "ADME, Sus scrofa", "conditions": "pig, 0.5 h", "in_short": "as §2"}, "[13]": {"experiment": "Drug metabolism in cynomolgus monkey liver microsomes assessed as 1alpha-hydroxylcinobufagin formation at 100 uM at 37 degC after 30 mins by UFLC-ESI-MS analysis in presence of 1 uM ketoconazole CYP3A4 inhibitor", "assay_type": "ADME, Macaca fascicularis", "conditions": "0.5 h", "in_short": "as §1"}, "Liver microsome [14]": {"test_system": "Liver microsome", "experiment": "Drug metabolism in beagle dog liver microsomes assessed as 1alpha-hydroxylcinobufagin formation at 100 uM at 37 degC after 30 mins by UFLC-ESI-MS analysis", "assay_type": "ADME, Canis lupus familiaris", "conditions": "0.5 h, read-out: Km(app)", "in_short": "as §2"}, "[15]": {"experiment": "Drug metabolism in cynomolgus monkey liver microsomes assessed as 1alpha-hydroxylcinobufagin formation at 100 uM at 37 degC after 30 mins by UFLC-ESI-MS analysis in presence of 10 uM furafylline CYP1A2 inhibitor", "assay_type": "ADME, Macaca fascicularis", "conditions": "0.5 h", "in_short": "as §1"}, "[16]": {"experiment": "Ratio of Vmax/Km in cynomolgus monkey liver microsomes assessed as 1alpha-hydroxylcinobufagin formation at 100 uM […] by UFLC-ESI-MS analysis", "assay_type": "ADME, Macaca fascicularis", "conditions": "0.5 h"}, "[17]": {"experiment": "Drug metabolism in Colony-bred Chinese Bama minipig liver microsomes assessed as 1alpha-hydroxylcinobufagin formation at 100 uM at 37 degC after 30 mins by UFLC-ESI-MS analysis in presence of 1 uM ketoconazole CYP3A4 inhibitor", "assay_type": "ADME, Sus scrofa", "conditions": "pig, 0.5 h", "in_short": "as §1"}, "Liver microsome [18]": {"test_system": "Liver microsome", "experiment": "Drug metabolism in beagle dog liver microsomes assessed as 1alpha-hydroxylcinobufagin formation at 100 uM at 37 degC after 30 mins by UFLC-ESI-MS analysis in presence of 10 uM sulfaphenazole CYP2C9 inhibitor", "assay_type": "ADME, Canis lupus familiaris", "conditions": "0.5 h", "in_short": "as §1"}, "Liver microsome [19]": {"test_system": "Liver microsome", "experiment": "Ratio of Vmax/Km in human liver microsomes assessed as 5beta-hydroxylcinobufaginn formation at 100 uM at 37 degC […] by UFLC-ESI-MS analysis", "assay_type": "ADME", "conditions": "0.5 h"}, "Liver microsome [20]": {"test_system": "Liver microsome", "experiment": "Drug metabolism in human liver microsomes assessed as 5beta-hydroxylcinobufagin formation at 100 uM at 37 degC after 30 mins […] in presence of 50 uM triethylenethiophosphoramide CYP2B6 inhibitor", "assay_type": "ADME", "conditions": "0.5 h"}, "[21]": {"experiment": "Drug metabolism in Colony-bred Chinese Bama minipig liver microsomes assessed as 1alpha-hydroxylcinobufagin formation at 100 uM at 37 degC after 30 mins by UFLC-ESI-MS analysis in presence of 10 uM sulfaphenazole CYP2C9 inhibitor", "assay_type": "ADME, Sus scrofa", "conditions": "pig, 0.5 h", "in_short": "as §1"}, "Liver": {"test_system": "Liver", "experiment": "Ratio of Vmax/Km in Swiss-Hauschka (ICR) mouse liver microsomes assessed as 5beta-hydroxylcinobufaginn formation at 100 uM […] by UFLC-ESI-MS analysis", "assay_type": "ADME", "conditions": "0.5 h"}, "[22]": {"experiment": "Drug metabolism in Colony-bred Chinese Bama minipig liver microsomes assessed as 5beta-hydroxylcinobufagin formation at 100 uM at 37 degC after 30 mins by UFLC-ESI-MS analysis in presence of NADPH-generating system", "assay_type": "ADME, Sus scrofa", "conditions": "pig, 0.5 h", "in_short": "as §2"}, "[23]": {"experiment": "Drug metabolism in Swiss-Hauschka (ICR) mouse liver microsomes assessed as 1alpha-hydroxylcinobufagin formation per mg of protein at 100 uM at 37 degC after 30 mins by UFLC-ESI-MS analysis", "assay_type": "ADME", "conditions": "0.5 h", "in_short": "as §2"}, "[24]": {"experiment": "Drug metabolism in Colony-bred Chinese Bama minipig liver microsomes assessed as 5beta-hydroxylcinobufaginn formation at 100 uM at 37 degC after 30 mins by UFLC-ESI-MS analysis", "assay_type": "ADME, Sus scrofa", "conditions": "pig, 0.5 h, read-out: Km(app)", "in_short": "as §2"}, "Liver microsome [25]": {"test_system": "Liver microsome", "experiment": "Drug metabolism in human liver microsomes assessed as 1alpha-hydroxylcinobufagin formation at 100 uM at 37 degC after 30 mins […] in presence of 10 uM furafylline CYP1A2 inhibitor", "assay_type": "ADME", "conditions": "0.5 h"}}, "data": [{"smiles": "CC(=O)O[C@H]1[C@H]2O[C@]23[C@@H]2CC[C@@H]4C[C@@H](O)CC[C@]4(C)[C@H]2CC[C@]3(C)[C@H]1c1ccc(=O)oc1", "note": "[CINOBUFAGIN]", "values": [{"measurement": "Drug metabolism", "setting": "Liver microsome [1]", "value": "metabolite_detected"}, {"measurement": "Drug metabolism", "setting": "Liver microsome [2]", "value": "metabolite_detected"}, {"measurement": "Drug metabolism", "setting": "Liver microsome [3]", "value": "metabolite_detected"}, {"measurement": "Drug metabolism", "setting": "Liver microsome [4]", "value": "metabolite_detected"}, {"measurement": "Km", "setting": "[5]", "value": 8.5, "unit": "µM"}, {"measurement": "Drug metabolism", "setting": "Liver microsome [6]", "value": "metabolite_not_detected"}, {"measurement": "Drug metabolism", "setting": "[7]", "value": "metabolite_detected"}, {"measurement": "Drug metabolism", "setting": "[8]", "value": "metabolite_detected"}, {"measurement": "Drug metabolism", "setting": "[9]", "value": "metabolite_detected"}, {"measurement": "Drug metabolism", "setting": "Liver microsome [10]", "value": "metabolite_detected"}, {"measurement": "Vmax/Km", "setting": "Liver microsome [11]", "value": 387.9, "unit": "µL/min/mg"}, {"measurement": "Vmax", "setting": "[12]", "value": 0.65, "unit": "nmol/min/mg"}, {"measurement": "Drug metabolism", "setting": "[13]", "value": "metabolite_not_detected"}, {"measurement": "Km", "setting": "Liver microsome [14]", "value": 3.3, "unit": "µM"}, {"measurement": "Drug metabolism", "setting": "[15]", "value": "metabolite_detected"}, {"measurement": "Vmax/Km", "setting": "[16]", "value": 62, "unit": "µL/min/mg"}, {"measurement": "Drug metabolism", "setting": "[17]", "value": "metabolite_not_detected"}, {"measurement": "Drug metabolism", "setting": "Liver microsome [18]", "value": "metabolite_detected"}, {"measurement": "Vmax/Km", "setting": "Liver microsome [19]", "value": 57.4, "unit": "µL/min/mg"}, {"measurement": "Drug metabolism", "setting": "Liver microsome [20]", "value": "metabolite_detected"}, {"measurement": "Drug metabolism", "setting": "[21]", "value": "metabolite_detected"}, {"measurement": "Vmax/Km", "setting": "Liver", "value": 644.6, "unit": "µL/min/mg"}, {"measurement": "Drug metabolism", "setting": "[22]", "value": "metabolite_detected"}, {"measurement": "Vmax", "setting": "[23]", "value": 8.39, "unit": "nmol/min/mg"}, {"measurement": "Km", "setting": "[24]", "value": 11.9, "unit": "µM"}, {"measurement": "Drug metabolism", "setting": "Liver microsome [25]", "value": "metabolite_detected"}]}]}
